Results taken from ChEMBL document CHEMBL3232862, “Optimization of chemical functionalities of indole-2-carboxamides to improve allosteric parameters for the cannabinoid receptor 1 (CB1)” (J Med Chem, 2014).
Active and inactive are the calls of the source. The calls are words filed in the database; no cut-off is given here.

How the values were obtained:
[1] = molecular target: Cannabinoid receptor 1 (Homo sapiens) (UniProt P21554); assay: Positive allosteric modulation of cannabinoid CB1 receptor (unknown origin) expressed in HEK293 cells assessed as induction of ERK1/2 phosphorylation by Western blot analysis in presence of siRNA targeting beta-arrestin 1; assay type: cell-based
Cannabinoid receptor 1 (Homo sapiens), sequence (P21554 whole entry): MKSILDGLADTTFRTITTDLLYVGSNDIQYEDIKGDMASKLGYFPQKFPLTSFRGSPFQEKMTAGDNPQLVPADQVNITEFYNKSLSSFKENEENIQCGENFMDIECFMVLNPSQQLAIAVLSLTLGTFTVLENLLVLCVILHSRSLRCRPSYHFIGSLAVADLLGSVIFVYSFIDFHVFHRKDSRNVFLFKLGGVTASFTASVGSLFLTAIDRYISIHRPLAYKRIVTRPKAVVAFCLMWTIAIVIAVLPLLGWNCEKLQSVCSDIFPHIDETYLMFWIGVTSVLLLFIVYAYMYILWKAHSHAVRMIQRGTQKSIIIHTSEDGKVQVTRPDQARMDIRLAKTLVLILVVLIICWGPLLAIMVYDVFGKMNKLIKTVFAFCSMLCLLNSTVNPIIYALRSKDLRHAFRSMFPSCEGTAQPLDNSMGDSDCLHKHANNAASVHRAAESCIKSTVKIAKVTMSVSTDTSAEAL
Outline: (§1)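 HEK293 cells were lipofectamine-transfected with CB1, with or without β-arrestin 1 siRNA (2.6 μg) or a nonsilencing control. After 24 h they were serum-starved for 18 h, with optional PTX at 5 ng/mL for 16 h at 37 °C. Cells were exposed 5 min to modulator (0–10 μM) plus 0.2 μM CP55,940 and lysed. 12 μg protein was run on 10% SDS-PAGE and immunoblotted for phospho-p44/42 and total p44/42.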

[2] = molecular target: Cannabinoid receptor 1 (Homo sapiens) (UniProt P21554); assay: Positive allosteric modulation of cannabinoid CB1 receptor (unknown origin) expressed in HEK293 cells assessed as induction of ERK1/2 phosphorylation at 0.05 to 10 uM in presence of CP55940 for 5 mins and pre-treated with PTX for 16 hrs by Western blot analysis; assay type: cell-based; outline: as §1
[3] = molecular target: Cannabinoid receptor 1 (Homo sapiens) (UniProt P21554); assay: Positive allosteric modulation of cannabinoid CB1 receptor (unknown origin) expressed in HEK293 cells assessed as induction of ERK1/2 phosphorylation by Western blot analysis in absence of siRNA targeting beta-arrestin 1; assay type: cell-based; outline: as §1
[4] = molecular target: Cannabinoid receptor 1 (Homo sapiens) (UniProt P21554); assay: Displacement of [3H]CP55940 from cannabinoid CB1 receptor (unknown origin) expressed in HEK293 cells after 60 mins by liquid scintillation counting; assay type: cell-based
Outline: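 Membranes from HEK293 cells transiently transfected with CB1 (calcium phosphate), harvested 24 h post-transfection. […] At least nine test concentrations, 100 pM–100 μM. Nonspecific binding defined with 1 μM unlabeled CP55,940. Bound ligand kept below 10%. Filtration on GF/C. Duplicates, ≥3 independent experiments. KB and α obtained by nonlinear regression using the allosteric ternary complex model.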

[5] = molecular target: Cannabinoid receptor 1 (Homo sapiens) (UniProt P21554); assay: Allosteric modulation of cannabinoid CB1 receptor (unknown origin) expressed in HEK293 cells assessed as inhibition of CP55940-induced [35S]GTPgammaS binding after 60 mins by liquid scintillation counting; assay type: functional, cell-based
Outline: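 Membranes from HEK293 cells transiently expressing CB1 (calcium phosphate transfection, harvested 24 h) were used at 7.5 μg per assay. They were incubated 60 min at 30 °C in Tris pH 7.4, MgCl2, EGTA and NaCl with 0.1 nM [35S]GTPγS, 10 μM GDP, 0.1% BSA and CP55,940 (100 pM–100 μM), with or without modulator. Nonspecific binding was taken with 10 μM GTPγS. Read-out was filtration and scintillation counting, duplicates, ≥3 experiments.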

[6] = molecular target: Cannabinoid receptor 1 (Homo sapiens) (UniProt P21554); assay: Positive allosteric modulation of cannabinoid CB1 receptor (unknown origin) expressed in HEK293 cells assessed as effect on ERK1/2 phosphorylation at 5 uM by Western blot analysis in absence of siRNA targeting beta-arrestin 1; assay type: cell-based; outline: as §1

SMILES	inhibition [1]	Activity [2]	inhibition [3]	Kb [4]	inhibition [5]	Activity [6]
CCCCCCc1c(C(=O)NCCc2ccc(N(C)C)cc2)[nH]c2ccc(Cl)cc12	inactive	Active	Dose-dependent effect	89.1 nM	Dose-dependent effect	Active
CCCc1c(C(=O)NCCc2ccc(N(C)C)cc2)[nH]c2ccc(Cl)cc12	inactive		Dose-dependent effect	259 nM	Dose-dependent effect	Active
CCc1c(C(=O)NCCc2ccc(N(C)C)cc2)[nH]c2cc(Cl)ccc12				3670 nM		
CCCCc1c(C(=O)NCCc2ccc(N(C)C)cc2)[nH]c2ccc(Cl)cc12				209 nM		
CCCc1c(C(=O)NCCc2ccc(N3CCCCC3)cc2)[nH]c2ccc(Cl)cc12				1750 nM		
CCc1c(C(=O)NCCc2ccc(N(C)C)cc2)[nH]c2cc(F)ccc12				1580 nM		
